Experiment [1] deals with Cannabinoid receptor 1 (Rattus norvegicus) (UniProt P20272). The experiment in a line: Agonist activity at rat cerebellar membrane CB1 receptor at 10 uM by [35]GTPgammaS binding assay relative to basal level. The class given is functional. An outline of the steps: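 Rat cerebellar membranes (CB1) used to screen for CB1 agonism and antagonism, per a previously described method. [35S]GTPγS binding with compounds at 10 µM. Results given as % basal; mean ± SEM of at least three duplicate experiments.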
Sequence of Cannabinoid receptor 1 (Rattus norvegicus) (P20272 whole entry): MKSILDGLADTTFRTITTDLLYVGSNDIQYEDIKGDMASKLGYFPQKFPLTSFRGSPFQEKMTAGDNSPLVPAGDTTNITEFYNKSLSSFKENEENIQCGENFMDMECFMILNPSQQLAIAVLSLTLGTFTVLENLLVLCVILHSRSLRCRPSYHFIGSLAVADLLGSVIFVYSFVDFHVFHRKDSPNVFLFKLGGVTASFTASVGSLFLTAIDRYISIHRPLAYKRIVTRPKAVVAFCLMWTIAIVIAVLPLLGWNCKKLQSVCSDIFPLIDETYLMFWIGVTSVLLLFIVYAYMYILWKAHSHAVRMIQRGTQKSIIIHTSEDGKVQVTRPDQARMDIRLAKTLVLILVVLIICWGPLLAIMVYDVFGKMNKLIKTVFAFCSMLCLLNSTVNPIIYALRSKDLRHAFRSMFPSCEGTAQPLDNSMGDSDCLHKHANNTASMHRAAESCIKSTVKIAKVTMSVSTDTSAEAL

Experiment [2] has as its target T1, Cannabinoid receptor 2 (Homo sapiens, UniProt P34972). As to the kind of experiment: Agonist activity at human CB2 receptor expressed in CHO cells by [35]GTPgammaS binding assay. The class given is functional, cell-based. An outline of the steps:
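hCB2 stably expressed in CHO cells; [35S]GTPγS binding stimulated by agonist, procedure of Savinainen et al. Full concentration–response curves were run only for compounds giving over 50% relative activity at 10 µM. EC50 and Emax were obtained by nonlinear regression fitted to a sigmoidal concentration–response equation.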

Experiment [3] deals with T1, Cannabinoid receptor 2. As to the kind of experiment: Agonist activity at human CB2 receptor expressed in CHO cells at 10 uM by [35]GTPgammaS binding assay relative to HU210. The class given is functional, cell-based. In outline:
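Human CB2 stably expressed in CHO cells; agonist-stimulated binding of the nonhydrolyzable GTP analogue [35S]GTPγS, run as described by Savinainen et al. Single test concentration 10 µM. Response expressed as percentage of the full CB1/CB2 agonist HU-210. Mean ± SEM of at least three experiments performed in duplicate.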

T1 sequence (P34972 whole entry): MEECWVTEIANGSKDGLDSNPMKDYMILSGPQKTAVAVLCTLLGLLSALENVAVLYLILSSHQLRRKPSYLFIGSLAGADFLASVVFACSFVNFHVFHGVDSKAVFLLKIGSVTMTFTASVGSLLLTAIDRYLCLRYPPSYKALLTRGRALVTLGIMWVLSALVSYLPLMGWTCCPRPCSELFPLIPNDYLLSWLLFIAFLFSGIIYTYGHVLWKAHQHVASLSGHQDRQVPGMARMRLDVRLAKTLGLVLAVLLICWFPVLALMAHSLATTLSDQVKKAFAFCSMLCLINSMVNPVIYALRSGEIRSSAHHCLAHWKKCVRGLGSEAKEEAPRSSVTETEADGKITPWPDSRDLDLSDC

In experiment [1], `COc1ccc(C(=O)c2nccc3ccccc23)cc1` showed an Activity of 85%. On the same count and under the same terms, as for `CCOc1ccc(C(=O)c2ccc3ccccc3n2)cc1`, the figure is 100%. Molecule `COc1ccccc1C(=O)c1ccc2ccccc2n1` returned an Activity in experiment [1] of 106%. In experiment [2], this molecule had a concentration giving a half-maximal response (EC50) of 2510 nM. Also, the Emax in experiment [3] was 53%.

Regarding `O=C(c1ccc(Cl)cc1)c1ccc2ccccc2n1`, the Activity in experiment [1] stood at 101%. The molecule further had a half-maximal effective concentration (EC50) in experiment [2] of 3980 nM. Moreover, the Emax in experiment [3] was found to be 63%. Molecule `CN(C)c1ccc(C(=O)c2nccc3ccccc23)cc1` gave an Activity in experiment [1] of 99%. The EC50 in experiment [2] was 2510 nM. Moreover, the maximum response (Emax) in experiment [3] was found to be 68%. As to `O=C(c1ccc(Cl)c(Cl)c1)c1nccc2ccccc12`, the Activity in experiment [1] came out at 111%.

In experiment [1], `COc1cccc(C(=O)c2ccc3ccccc3n2)c1` registered an Activity of 102%. The same molecule gave an EC50 in experiment [2] of 2000 nM. In experiment [3], this molecule gave an Emax of 54%.

The molecule `O=C(c1ccc(F)cc1)c1nccc2ccccc12` displayed an Activity in experiment [1] of 104%.

`O=C(c1cccc(F)c1)c1nccc2ccccc12`: in experiment [1], the Activity was 99%. In the case of `O=C(c1ccc(Cl)cc1)c1nccc2ccccc12`, the Activity in experiment [1] is 101%. In experiment [1], `CC(C)Oc1ccc(C(=O)c2ccc3ccccc3n2)cc1` gave an Activity of 102%. Same read-out and setting: as for `O=C(c1ccc(Cl)c(Cl)c1)c1ccc2ccccc2n1`, the figure is 100%; as for `O=C(c1ccc(F)cc1)c1ccc2ccccc2n1`, 99%; as for `O=C(c1ccc(C(F)(F)F)cc1)c1ccc2ccccc2n1`, 105%. Still for that read-out and setting: for `COc1ccc(C(=O)c2ccc3ccccc3n2)cc1` the value was 108%. `CN(C)c1ccccc1C(=O)c1nccc2ccccc12` showed an Activity in experiment [1] of 116%. Besides, the EC50 in experiment [2] was 631 nM. Moreover, in experiment [3], the Emax turned out to be 95%. `O=C(c1ccccc1)c1nccc2ccccc12` had an Activity in experiment [1] of 102%. Same read-out and setting: as for `O=C(c1cc(C(F)(F)F)cc(C(F)(F)F)c1)c1nccc2ccccc12`, the figure is 101%; as for `CCCOc1ccc(C(=O)c2ccc3ccccc3n2)cc1`, 108%.

On to `O=C(c1cc(C(F)(F)F)cc(C(F)(F)F)c1)c1ccc2ccccc2n1`, for which the Activity in experiment [1] was 108%. For the molecule `O=C(c1ccc(C(F)(F)F)cc1)c1nccc2ccccc12`, the Activity in experiment [1] amounted to 95%. Also, the half-maximal effective concentration (EC50) in experiment [2] is 3160 nM. Besides, the maximal response (Emax) in experiment [3] is 57%. As to `O=C(c1cccc(C(F)(F)F)c1)c1nccc2ccccc12`, the Activity in experiment [1] amounted to 106%. Turning to `COc1cccc(C(=O)c2nccc3ccccc23)c1`, the Activity in experiment [1] stood at 112%. For `O=C(c1cccc(C(F)(F)F)c1)c1ccc2ccccc2n1`, in experiment [1], the Activity was found to be 102%. The molecule also had an EC50 in experiment [2] of 5010 nM. The Emax in experiment [3] is 42%. Consider `CN(C)c1ccccc1C(=O)c1ccc2ccccc2n1`, for which the Activity in experiment [1] was determined as 101%. The molecule also gave an EC50 in experiment [2] of 794 nM. Also, the maximal effect (Emax) in experiment [3] was 91%. On the same counts, the results for `O=C(c1ccccc1C(F)(F)F)c1nccc2ccccc12` are 112%, 501 nM and 72%. With `O=C(c1cccc(F)c1)c1ccc2ccccc2n1`, the Activity in experiment [1] was determined as 106%. In turn, `CN(C)c1ccc(C(=O)c2ccc3ccccc3n2)cc1` yielded an Activity in experiment [1] of 101%. In experiment [2], this molecule showed an EC50 of 6310 nM. The molecule also showed an Emax in experiment [3] of 62%. On the same counts, the results for `O=C(c1ccc2ccccc2n1)c1ccccc1C(F)(F)F` are 102%, 2000 nM and 87%. On the same counts, the results for `O=C(c1ccccc1)c1ccc2ccccc2n1` are 103%, 7940 nM and 52%.

The values above are taken from ChEMBL document CHEMBL1153027, “Synthesis of quinolinyl and isoquinolinyl phenyl ketones as novel agonists for the cannabinoid CB2 receptor” (Bioorg Med Chem, 2009).
